Experimental data of several laboratories.
Lines come from different studies, so protocols differ.
Organism: Pseudomonas aeruginosa

SMILES | assay | system | conditions | measurement | result
O=c1cccccc1S | microbial growth, broth dilution | ATCC27853 | – | MIC80 | > 71.4 µM
CC(C)Oc1c(NC(=O)c2ccc(NC(=O)[C@H](CC(N)=O)NC(=O)c3ccc(NC(=O)c4cc(C#N)cn4C)cc3)cc2)ccc(C(=O)Nc2ccc(C(=O)O)cc2)c1O | microbial growth | PA14 | – | MIC | > 64 µg/mL
CC1(C)S[C@@H]2[C@H](NC(=O)[C@H](N)c3ccc(O)cc3)C(=O)N2[C@H]1C(=O)O | microbial growth, disc diffusion | ATCC27853 | 250 µg/mL | inhibition zone | 9.38 mm
O=C(Sc1cccccc1=O)c1ccccc1C(F)(F)F | microbial growth, broth dilution | ATCC27853 | – | MIC80 | > 71.4 µM
CC[C@H]1OC(=O)[C@H](C)[C@@H](O[C@H]2C[C@@](C)(OC)[C@@H](O)[C@H](C)O2)[C@H](C)[C@@H](O[C@@H]2O[C@H](C)C[C@H](N(C)C)[C@H]2O)[C@](C)(O)C[C@@H](C)/C(=N\OCOCCOC)[C@H](C)[C@@H](O)[C@]1(C)O | microbial growth, disc diffusion | ATCC9721 | 20000 µg/mL, 24 h | inhibition zone | 19 mm
CC(C)Oc1c(NC(=O)c2ccc(NC(=O)[C@H](CC(N)=O)NC(=O)c3ccc(NC(=O)c4ccc(C#N)c(Cl)c4)cc3)cc2)ccc(C(=O)Nc2ccc(C(=O)O)cc2)c1O | microbial growth | PA14 | – | MIC | > 64 µg/mL
COc1cc(C=Cc2cc(-c3ccc(N(C)C)cc3)nc(O)n2)ccc1O | microbial growth, disc diffusion | ATCC27853 | 500 µg/mL | inhibition zone | 7.67 mm
CC1(C)SC2C(NC(=O)C(NC(=O)C3=C(O)C4(CC4)NC3=O)c3ccccc3)C(=O)N2C1C(=O)O (centres unmarked) | microbial growth, well diffusion | PAO1 | 200 µM | inhibition zone | 12 mm
C=CCOc1c(C)c(O)c(C(=O)/C=C/c2ccccc2)c(OC)c1C | microbial killing, broth dilution | ATCC27853 | – | MBC | > 5000 µg/mL
CC(C)Oc1c(NC(=O)c2ccc(NC(=O)[C@H](CC(N)=O)NC(=O)c3ccc(CNC(=O)c4ccc(C#N)cc4)cc3)cc2)ccc(C(=O)Nc2ccc(C(=O)O)cc2)c1O | microbial growth | PA14 | – | MIC | > 64 µg/mL
CN[C@H](CC(C)C)C(=O)N[C@H]1C(=O)N[C@@H](CC(N)=O)C(=O)N[C@H]2C(=O)N[C@H]3C(=O)N[C@H](C(=O)N[C@H](C(=O)O)c4cc(O)cc(O)c4-c4cc3ccc4O)[C@H](O)c3ccc(c(Cl)c3)Oc3cc2cc(c3O[C@@H]2O[C@H](CO)[C@@H](O)[C@H](O)[C@H]2O[C@H]2C[C@](C)(N)[C@H](O)[C@H](C)O2)Oc2ccc(cc2Cl)[C@H]1O | microbial killing, broth dilution | ATCC9027 | – | MBC | > 128 µM
COc1c(C)c(OS(=O)(=O)c2ccc3ccccc3c2)c(C)c(OS(=O)(=O)c2ccc3ccccc3c2)c1C(=O)/C=C/c1ccccc1 | microbial killing, broth dilution | ATCC27853 | – | MBC | > 5000 µg/mL
CC(C)Oc1c(NC(=O)c2ccc(NC(=O)[C@H](CC(N)=O)NC(=O)c3ccc(-c4nn[nH]c4-c4ccc(C#N)cc4)cc3)cc2)ccc(C(=O)Nc2ccc(C(=O)O)cc2)c1O | microbial growth | PA14 | – | MIC | > 64 µg/mL
CC(C)c1ccc(O)c(=O)cc1 | microbial growth, broth dilution | ATCC27853 | – | MIC80 | > 71.4 µM
COc1cc(C=CC(=O)CC(c2ccc(N(C)C)cc2)n2ccnc2)ccc1O (centres unmarked) | microbial growth, disc diffusion | ATCC27853 | 500 µg/mL | inhibition zone | 23.3 mm
C#CCCCCCCCCCCCC(O)CC(O)CO (centres unmarked) | microbial growth, broth dilution | ATCC27853 | – | IC50 | > 200 µg/mL
O=c1[nH]cc(F)c(=O)[nH]1 | microbial killing, broth dilution | – | 48 h | MBC | 8 µg/mL
CC(C)Oc1c(NC(=O)c2ccc(NC(=O)[C@H](CC(N)=O)NC(=O)c3cccc(NC(=O)c4ccc(C#N)cc4)c3)cc2)ccc(C(=O)Nc2ccc(C(=O)O)cc2)c1O | microbial growth | PA14 | – | MIC | > 64 µg/mL

SMILES | assay | system | conditions | measurement | result
CCCCCCCC(=O)Oc1c(C)c(O)c(C(=O)/C=C/c2ccccc2)c(OC)c1C | microbial killing, broth dilution | ATCC27853 | – | MBC | > 5000 µg/mL
COc1cc(C=CC(=O)CC(c2ccc([N+](=O)[O-])cc2)n2ccnc2)ccc1O (centres unmarked) | microbial growth, disc diffusion | ATCC27853 | 250 µg/mL | inhibition zone | 6 mm
CCCCCCCCCCCCCC(O)CC(O)CO (centres unmarked) | microbial growth, broth dilution | ATCC27853 | – | IC50 | > 200 µg/mL
O=C(Cc1ccccc1)Sc1cccccc1=O | microbial growth, broth dilution | ATCC27853 | – | MIC80 | > 71.4 µM
COc1c(C)c(OC(C)=O)c(C)c(OC(C)=O)c1C(=O)/C=C/c1ccccc1 | microbial killing, broth dilution | ATCC27853 | – | MBC | > 5000 µg/mL
CC(C)CC1NC(=O)C(C(=O)NC(C(=O)NC2C(=O)N3C2SC(C)(C)C3C(=O)O)c2ccccc2)=C1O (centres unmarked) | microbial growth, well diffusion | PAO1 | 200 µM | inhibition zone | 11.7 mm
COc1c(C)c(OCc2ccccc2)c(C)c(O)c1C(=O)/C=C/c1ccccc1 | microbial killing, broth dilution | ATCC27853 | – | MBC | > 5000 µg/mL
Cc1cc(N)c2ccccc2[n+]1CCCCCCCCCC[n+]1c(C)cc(N)c2ccccc21 | microbial growth, disc diffusion | – | 50 µg/disc | inhibition zone | 0 mm
COc1c(C)c(OC)c(C(=O)/C=C/c2ccccc2)c(OC)c1C | microbial killing, broth dilution | ATCC27853 | – | MBC | > 5000 µg/mL
CC1(C)S[C@@H]2[C@H](NC(=O)C(C(=O)O)c3ccccc3)C(=O)N2[C@H]1C(=O)O (some centres unmarked) | microbial growth, well diffusion | PAO1 | 200 µM | inhibition zone | 9.3 mm
CCCC(=O)Oc1c(C)c(O)c(C(=O)/C=C/c2ccccc2)c(OC)c1C | microbial killing, broth dilution | ATCC27853 | – | MBC | > 5000 µg/mL
CC(C)Oc1c(NC(=O)c2ccc(NC(=O)[C@H](CC(N)=O)NC(=O)c3ccc(NC(=O)c4ccc(S(C)(=O)=O)cc4)cc3)cc2)ccc(C(=O)Nc2ccc(C(=O)O)cc2)c1O | microbial growth | PA14 | – | MIC | > 64 µg/mL
COc1cc(C=Cc2cc(-c3ccccc3)nc(O)n2)ccc1O | microbial growth, disc diffusion | ATCC27853 | 250 µg/mL | inhibition zone | 6 mm
CC[C@H](C)[C@H](NC(=O)OCC1c2ccccc2-c2ccccc21)C(=O)Sc1cccccc1=O | microbial growth, broth dilution | ATCC27853 | – | MIC80 | > 71.4 µM
COc1c(C)c(OC(=O)c2ccc(C)cc2)c(C)c(O)c1C(=O)/C=C/c1ccccc1 | microbial killing, broth dilution | ATCC27853 | – | MBC | > 5000 µg/mL
CN1CC(O)=C(C(=O)NC(C(=O)NC2C(=O)N3C2SC(C)(C)C3C(=O)O)c2ccccc2)C1=O (centres unmarked) | microbial growth, well diffusion | PAO1 | 200 µM | inhibition zone | 12.3 mm
O=c1cccccc1SSc1cccccc1=O | microbial growth, broth dilution | ATCC27853 | – | MIC80 | > 71.4 µM
